Reference: BindingDB's records for doi:10.1016/j.bmcl.2013.07.029 (Vanderbilt University Medical Center, 2013)

Molecular target: Metabotropic glutamate receptor 1 (Homo sapiens, UniProt Q13255)
Test: Negative allosteric modulation of human mGlu1 receptor expressed in HEK293A TREx cells assessed as calcium flux after 45 mins
Summary of the method: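 HEK293A TREx cells stably expressing human mGlu1 were induced overnight with 50 ng/mL tetracycline at 37 °C. Ten-point 1:3 compound series were added for 2.3 min, then an EC20 of glutamate, then an EC80 of glutamate 1.9 min later. Ca2+ flux was read for 1.7 min. Values are the average of n ≥ 3.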

Sequence of Metabotropic glutamate receptor 1 (Q13255 whole entry): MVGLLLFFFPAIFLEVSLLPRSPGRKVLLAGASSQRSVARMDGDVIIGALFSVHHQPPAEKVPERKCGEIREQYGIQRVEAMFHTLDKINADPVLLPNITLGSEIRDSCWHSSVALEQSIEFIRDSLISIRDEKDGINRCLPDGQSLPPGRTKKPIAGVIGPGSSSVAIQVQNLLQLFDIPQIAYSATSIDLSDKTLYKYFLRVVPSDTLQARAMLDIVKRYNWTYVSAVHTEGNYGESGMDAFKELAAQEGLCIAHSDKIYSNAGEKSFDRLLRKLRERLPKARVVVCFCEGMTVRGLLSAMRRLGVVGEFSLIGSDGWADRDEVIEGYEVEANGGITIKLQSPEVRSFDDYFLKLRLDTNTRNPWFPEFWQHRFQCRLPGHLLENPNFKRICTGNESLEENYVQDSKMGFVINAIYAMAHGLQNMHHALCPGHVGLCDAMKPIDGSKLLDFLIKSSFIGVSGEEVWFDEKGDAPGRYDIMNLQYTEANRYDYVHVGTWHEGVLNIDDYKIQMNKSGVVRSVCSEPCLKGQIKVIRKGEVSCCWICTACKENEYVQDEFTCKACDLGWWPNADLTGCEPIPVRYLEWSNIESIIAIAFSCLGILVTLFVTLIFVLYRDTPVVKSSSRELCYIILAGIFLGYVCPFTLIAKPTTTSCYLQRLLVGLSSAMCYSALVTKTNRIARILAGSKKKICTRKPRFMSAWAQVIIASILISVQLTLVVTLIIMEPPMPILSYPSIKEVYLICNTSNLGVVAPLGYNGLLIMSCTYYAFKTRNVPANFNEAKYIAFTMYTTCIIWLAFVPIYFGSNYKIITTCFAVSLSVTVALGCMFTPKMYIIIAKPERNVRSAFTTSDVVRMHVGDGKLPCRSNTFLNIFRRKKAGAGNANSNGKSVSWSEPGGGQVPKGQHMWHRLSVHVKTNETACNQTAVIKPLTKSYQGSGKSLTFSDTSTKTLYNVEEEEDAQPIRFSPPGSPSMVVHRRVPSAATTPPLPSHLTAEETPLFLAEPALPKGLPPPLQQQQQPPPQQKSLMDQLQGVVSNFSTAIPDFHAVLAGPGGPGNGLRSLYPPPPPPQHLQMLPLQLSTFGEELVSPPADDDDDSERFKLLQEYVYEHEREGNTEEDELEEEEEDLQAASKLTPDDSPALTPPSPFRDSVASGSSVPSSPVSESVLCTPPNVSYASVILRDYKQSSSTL

| Compound | IC50 |
| --- | --- |
| CC(C)(C)CC(=O)N1C[C@@H]2CN(c3ccccn3)C[C@@H]2C1 | > 31.6 µM |
| CC(C)(C)C(=O)N1C[C@@H]2CN(c3ccccn3)C[C@@H]2C1 | > 31.6 µM |
